Where “and” joins values, the source holds several entries; their conditions need not be identical. Identical values can stand only once.
Test system: U2OS
Experiment: Multiplex assay against U2OS
Type: toxicity, cell-based
Details: human
Method in brief: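 Tubulin, mitochondrial-mass and membrane-permeability phenotypes are per cents of healthy-nucleus cells. Cells were gated by CellPathfinder machine learning into Hoechst high-intensity objects or normal cells, normal cells into healthy, pyknosed or fragmented nuclei, and pyknosed cells into mitotic or apoptotic. Before that, live cells stained at seeding with Hoechst33342, BioTracker Green Microtubule Cytoskeleton Dye, MitoTracker Red and Annexin V Alexa Fluor 680 were imaged on a CQ1 microscope at 37°C and 5% CO2 after compound addition.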

[1] = 12 h, 1 µM, compound concentration 1 uM, replicate 1
[2] = 12 h, 1 µM, compound concentration 1 uM, replicate 2
[3] = 12 h, 10 µM, compound concentration 10 uM, replicate 1
[4] = 12 h, 10 µM, compound concentration 10 uM, replicate 2
[5] = 24 h, 1 µM, compound concentration 1 uM, replicate 1
[6] = 24 h, 1 µM, compound concentration 1 uM, replicate 2
[7] = 24 h, 10 µM, compound concentration 10 uM, replicate 1
[8] = 24 h, 10 µM, compound concentration 10 uM, replicate 2
[9] = 48 h, 1 µM, compound concentration 1 uM, replicate 1
[10] = 48 h, 1 µM, compound concentration 1 uM, replicate 2
[11] = 48 h, 10 µM, compound concentration 10 uM, replicate 1
[12] = 48 h, 10 µM, compound concentration 10 uM, replicate 2

Cc1cc(C)c(S(=O)(=O)N(Cc2ccc(-c3cccc(S(C)(=O)=O)c3)cc2)Cc2ccc(C(F)(F)F)o2)c(C)c1
Population Apoptotic (%) [1]: 50%
Population Fragmented Nuclei (%) [1]: 9%
Population Healthy Nuclei (%) [1]: 84%
Population Hoechst High Intensity Objects (%) [1]: 7%
Population Membrane Permeable-Phenotype (%) [1]: 4%
Population Mitochondria Different-Phenotype (%) [1]: 18%
Population Mitotic Cells (%) [1]: 50%
Population Normal (%) [1]: 92%
Population Pyknosed Nuclei (%) [1]: 6%
Population Tubulin-Different-Phenotype (%) [1]: 12%
Total Cell Count [1]: 77
Population Apoptotic (%) [2]: 66%
Population Fragmented Nuclei (%) [2]: 15%
Population Healthy Nuclei (%) [2]: 80%
Population Hoechst High Intensity Objects (%) [2]: 6%
Population Membrane Permeable-Phenotype (%) [2]: 3%
Population Mitochondria Different-Phenotype (%) [2]: 21%
Population Mitotic Cells (%) [2]: 33%
Population Normal (%) [2]: 93%
Population Pyknosed Nuclei (%) [2]: 3%
Population Tubulin-Different-Phenotype (%) [2]: 27%
Total Cell Count [2]: 72
Population Apoptotic (%) [3]: 31%
Population Fragmented Nuclei (%) [3]: 8%
Population Healthy Nuclei (%) [3]: 81%
Population Hoechst High Intensity Objects (%) [3]: 5%
Population Membrane Permeable-Phenotype (%) [3]: 58%
Population Mitochondria Different-Phenotype (%) [3]: 27%
Population Mitotic Cells (%) [3]: 68%
Population Normal (%) [3]: 94%
Population Pyknosed Nuclei (%) [3]: 10%
Population Tubulin-Different-Phenotype (%) [3]: 85%
Total Cell Count [3]: 104
Population Apoptotic (%) [4]: 0%
Population Fragmented Nuclei (%) [4]: 14%
Population Healthy Nuclei (%) [4]: 77%
Population Hoechst High Intensity Objects (%) [4]: 22%
Population Membrane Permeable-Phenotype (%) [4]: 3%
Population Mitochondria Different-Phenotype (%) [4]: 3%
Population Mitotic Cells (%) [4]: 100%
Population Normal (%) [4]: 77%
Population Pyknosed Nuclei (%) [4]: 8%
Population Tubulin-Different-Phenotype (%) [4]: 11%
Total Cell Count [4]: 81
Population Apoptotic (%) [5]: 40%
Population Fragmented Nuclei (%) [5]: 10%
Population Healthy Nuclei (%) [5]: 82%
Population Hoechst High Intensity Objects (%) [5]: 3%
Population Membrane Permeable-Phenotype (%) [5]: 3%
Population Mitochondria Different-Phenotype (%) [5]: 13%
Population Mitotic Cells (%) [5]: 60%
Population Normal (%) [5]: 96%
Population Pyknosed Nuclei (%) [5]: 7%
Population Tubulin-Different-Phenotype (%) [5]: 9%
Total Cell Count [5]: 89
Population Apoptotic (%) [6]: 0%
Population Fragmented Nuclei (%) [6]: 14%
Population Healthy Nuclei (%) [6]: 80%
Population Hoechst High Intensity Objects (%) [6]: 1%
Population Membrane Permeable-Phenotype (%) [6]: 5%
Population Mitochondria Different-Phenotype (%) [6]: 18%
Population Mitotic Cells (%) [6]: 100%
Population Normal (%) [6]: 98%
Population Pyknosed Nuclei (%) [6]: 5%
Population Tubulin-Different-Phenotype (%) [6]: 32%
Total Cell Count [6]: 86
Population Apoptotic (%) [7]: 41%
Population Fragmented Nuclei (%) [7]: 11%
Population Healthy Nuclei (%) [7]: 71%
Population Hoechst High Intensity Objects (%) [7]: 6%
Population Membrane Permeable-Phenotype (%) [7]: 47%
Population Mitochondria Different-Phenotype (%) [7]: 32%
Population Mitotic Cells (%) [7]: 58%
Population Normal (%) [7]: 93%
Population Pyknosed Nuclei (%) [7]: 17%
Population Tubulin-Different-Phenotype (%) [7]: 87%
Total Cell Count [7]: 133
Population Apoptotic (%) [8]: 14%
Population Fragmented Nuclei (%) [8]: 15%
Population Hoechst High Intensity Objects (%) [8]: 10%
Population Membrane Permeable-Phenotype (%) [8]: 5%
Population Mitochondria Different-Phenotype (%) [8]: 10%
Population Mitotic Cells (%) [8]: 85%
Population Normal (%) [8]: 89%
Population Pyknosed Nuclei (%) [8]: 13%
Population Tubulin-Different-Phenotype (%) [8]: 15%
Total Cell Count [8]: 109
Population Apoptotic (%) [9]: 64%
Population Fragmented Nuclei (%) [9]: 6%
Population Healthy Nuclei (%) [9]: 83%
Population Hoechst High Intensity Objects (%) [9]: 3%
Population Membrane Permeable-Phenotype (%) [9]: 1%
Population Mitochondria Different-Phenotype (%) [9]: 7%
Population Mitotic Cells (%) [9]: 35%
Population Normal (%) [9]: 96%
Population Pyknosed Nuclei (%) [9]: 9%
Population Tubulin-Different-Phenotype (%) [9]: 4%
Total Cell Count [9]: 116
Population Apoptotic (%) [10]: 50%
Population Fragmented Nuclei (%) [10]: 9%
Population Healthy Nuclei (%) [10]: 84%
Population Hoechst High Intensity Objects (%) [10]: 2%
Population Membrane Permeable-Phenotype (%) [10]: 6%
Population Mitochondria Different-Phenotype (%) [10]: 25%
Population Mitotic Cells (%) [10]: 50%
Population Normal (%) [10]: 97%
Population Pyknosed Nuclei (%) [10]: 5%
Population Tubulin-Different-Phenotype (%) [10]: 34%
Total Cell Count [10]: 123
Population Apoptotic (%) [11]: 55%
Population Fragmented Nuclei (%) [11]: 9%
Population Healthy Nuclei (%) [11]: 72%
Population Hoechst High Intensity Objects (%) [11]: 3%
Population Membrane Permeable-Phenotype (%) [11]: 24%
Population Mitochondria Different-Phenotype (%) [11]: 24%
Population Mitotic Cells (%) [11]: 45%
Population Normal (%) [11]: 96%
Population Pyknosed Nuclei (%) [11]: 18%
Population Tubulin-Different-Phenotype (%) [11]: 55%
Total Cell Count [11]: 181
Population Apoptotic (%) [12]: 25%
Population Fragmented Nuclei (%) [12]: 7%
Population Healthy Nuclei (%) [12]: 82%
Population Membrane Permeable-Phenotype (%) [12]: 6%
Population Mitochondria Different-Phenotype (%) [12]: 10%
Population Mitotic Cells (%) [12]: 75%
Population Pyknosed Nuclei (%) [12]: 10%
Population Tubulin-Different-Phenotype (%) [12]: 13%
Total Cell Count [12]: 148

Cl.O=C(c1ccc(Nc2nccc(-c3cc4ccccc4s3)n2)cc1)N1CCC(N2CCCC2)CC1
Population Apoptotic (%) [1]: 31%
Population Fragmented Nuclei (%) [1]: 8%
Population Healthy Nuclei (%) [1]: 80%
Population Hoechst High Intensity Objects (%) [1]: 1%
Population Membrane Permeable-Phenotype (%) [1]: 18%
Population Mitochondria Different-Phenotype (%) [1]: 11%
Population Mitotic Cells (%) [1]: 68%
Population Normal (%) [1]: 98%
Population Pyknosed Nuclei (%) [1]: 11%
Population Tubulin-Different-Phenotype (%) [1]: 18%
Total Cell Count [1]: 145
Population Apoptotic (%) [2]: 0%
Population Fragmented Nuclei (%) [2]: 20%
Population Healthy Nuclei (%) [2]: 75%
Population Hoechst High Intensity Objects (%) [2]: 25%
Population Membrane Permeable-Phenotype (%) [2]: 13%
Population Mitochondria Different-Phenotype (%) [2]: 19%
Population Mitotic Cells (%) [2]: 100%
Population Normal (%) [2]: 74%
Population Pyknosed Nuclei (%) [2]: 4%
Population Tubulin-Different-Phenotype (%) [2]: 19%
Total Cell Count [2]: 110
Population Apoptotic (%) [3]: 68% and 85%
Population Fragmented Nuclei (%) [3]: 15% and 25%
Population Healthy Nuclei (%) [3]: 6%
Population Hoechst High Intensity Objects (%) [3]: 5% and 7%
Population Membrane Permeable-Phenotype (%) [3]: 46% and 76%
Population Mitochondria Different-Phenotype (%) [3]: 92%
Population Mitotic Cells (%) [3]: 31% and 14%
Population Normal (%) [3]: 94% and 92%
Population Pyknosed Nuclei (%) [3]: 77% and 66%
Total Cell Count [3]: 174 and 176
Population Apoptotic (%) [4]: 93% and 70%
Population Fragmented Nuclei (%) [4]: 35% and 26%
Population Healthy Nuclei (%) [4]: 7% and 13%
Population Membrane Permeable-Phenotype (%) [4]: 50% and 54%
Population Mitochondria Different-Phenotype (%) [4]: 100% and 81%
Population Normal (%) [4]: 78% and 93%
Population Pyknosed Nuclei (%) [4]: 57% and 60%
Population Tubulin-Different-Phenotype (%) [4]: 100% and 90%
Total Cell Count [4]: 73
Population Apoptotic (%) [5]: 38%
Population Fragmented Nuclei (%) [5]: 10%
Population Healthy Nuclei (%) [5]: 81%
Population Hoechst High Intensity Objects (%) [5]: 3%
Population Membrane Permeable-Phenotype (%) [5]: 19%
Population Mitochondria Different-Phenotype (%) [5]: 16%
Population Mitotic Cells (%) [5]: 61%
Population Normal (%) [5]: 96%
Population Pyknosed Nuclei (%) [5]: 8%
Population Tubulin-Different-Phenotype (%) [5]: 14%
Total Cell Count [5]: 148
Population Apoptotic (%) [6]: 44%
Population Fragmented Nuclei (%) [6]: 25%
Population Healthy Nuclei (%) [6]: 68%
Population Hoechst High Intensity Objects (%) [6]: 14%
Population Membrane Permeable-Phenotype (%) [6]: 12%
Population Mitochondria Different-Phenotype (%) [6]: 11%
Population Mitotic Cells (%) [6]: 55%
Population Normal (%) [6]: 85%
Population Pyknosed Nuclei (%) [6]: 5%
Population Tubulin-Different-Phenotype (%) [6]: 13%
Total Cell Count [6]: 97
Population Apoptotic (%) [7]: 94% and 98%
Population Fragmented Nuclei (%) [7]: 31% and 18%
Population Healthy Nuclei (%) [7]: 4% and 9%
Population Hoechst High Intensity Objects (%) [7]: 12% and 23%
Population Membrane Permeable-Phenotype (%) [7]: 100%
Population Mitochondria Different-Phenotype (%) [7]: 100% and 80%
Population Mitotic Cells (%) [7]: 5% and 1%
Population Normal (%) [7]: 87% and 76%
Population Pyknosed Nuclei (%) [7]: 63% and 71%
Population Tubulin-Different-Phenotype (%) [7]: 100%
Total Cell Count [7]: 171 and 213
Population Apoptotic (%) [8]: 100%
Population Fragmented Nuclei (%) [8]: 36% and 26%
Population Healthy Nuclei (%) [8]: 16%
Population Hoechst High Intensity Objects (%) [8]: 14% and 31%
Population Mitotic Cells (%) [8]: 0%
Population Normal (%) [8]: 85% and 68%
Population Pyknosed Nuclei (%) [8]: 59% and 58%
Population Tubulin-Different-Phenotype (%) [8]: 87%
Total Cell Count [8]: 192 and 76
Population Apoptotic (%) [11]: 98%
Population Fragmented Nuclei (%) [11]: 32%
Population Healthy Nuclei (%) [11]: 6%
Population Hoechst High Intensity Objects (%) [11]: 26%
Population Membrane Permeable-Phenotype (%) [11]: 75%
Population Mitochondria Different-Phenotype (%) [11]: 100%
Population Mitotic Cells (%) [11]: 1%
Population Normal (%) [11]: 73%
Population Pyknosed Nuclei (%) [11]: 61%
Population Tubulin-Different-Phenotype (%) [11]: 100%
Total Cell Count [11]: 154
Population Apoptotic (%) [12]: 100%
Population Fragmented Nuclei (%) [12]: 28%
Population Healthy Nuclei (%) [12]: 50%
Population Hoechst High Intensity Objects (%) [12]: 44%
Population Membrane Permeable-Phenotype (%) [12]: 100%
Population Mitotic Cells (%) [12]: 0%
Population Normal (%) [12]: 55%
Population Pyknosed Nuclei (%) [12]: 21%
Total Cell Count [12]: 77
